From PMC9075022 (Research in Pharmaceutical Sciences, 2022)
Converted amounts (≈) assume the structure as drawn. Where two headings read alike, the source gives them in different places.

Tests used:
PC12 cell line = assay: In vitro antiproliferative MTT assay, PC12; type: cell-based, rat; conditions: 48 h
In short: (§1)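 PC12 (rat pheochromocytoma) or fibroblast cells at 5000/well in DMEM with 10% heat-inactivated FBS, penicillin 100 U/mL and streptomycin 100 μg/mL, grown 24 h. At 80% confluence, test compound or docetaxel/cisplatin controls were added at 1–360 μg/mL for 48 h. MTT (5 mg/mL in PBS pH 7.4) added for 3–4 h; formazan dissolved in DMSO, read at 570 nm. Triplicate; IC50 calculated.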

formation of β-hematin = assay: In vitro β-hematin inhibition assay; type: biochemical; conditions: 200 μg/mL, 60 °C, 24 h; positive if more than 90%
In short: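 Heme detoxification (ITHD) assay. Hemin chloride was dissolved in DMSO and diluted to 60 μg/mL in 1 M acetate buffer pH 4.5. Tween 20 stock was 0.012 g/L; compound was dissolved in DMSO. Hemin, sample and Tween were mixed 9:9:2 in triplicate, final 200 μg/mL. Controls: hemin-free matrix blanks, DMSO negative, chloroquine phosphate positive. Incubated 60 °C, 24 h; mixed and absorbance read at 405 nm.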

fibroblast cell line = assay: In vitro antiproliferative MTT assay, fibroblast; type: cell-based; conditions: 48 h
In short: as §1

PC12 cells = assay: Cellular uptake by fluorescent microscopy; type: cell-based, rat; conditions: 100 μg/mL, 24 h incubation, 37 °C
In short: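 PC12 cells at 5 × 10^4 cells/well in DMEM with 10% FBS and antibiotics, kept at 37 °C in 5% CO2. Exposed to test compound at 37 °C for 24 h. Washed three times with cold PBS, then 3 min in sterile distilled water. Intrinsic compound fluorescence imaged without staining by fluorescence microscopy (bright field, DAPI, GFP channels), compared with untreated cells.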

P. falciparum = conditions: cited from earlier work

Cc1c(OCc2ccccc2)c(=O)ccn1CCCOC(=O)c1ccc(Cl)cc1Cl [7a, 3-(3-(benzyloxy)-2-methyl-4-oxopyridin-1(4H)-yl) propyl 2,4-dichlorobenzoate]
IC50 against PC12 (PC12 cell line): 37 µg/mL (≈ 82.9 µM) | Heme inhibition (%) (formation of β-hematin): 39% | IC50 on fibroblast cell line (fibroblast cell line): 44 µg/mL (≈ 98.6 µM) | cellular uptake (fluorescent emission) (PC12 cells): cellular uptake potential

Cc1occc(=O)c1O [Maltol]
inhibition of growth of P. falciparum compared to control (P. falciparum; 0.01 mM): about 15% | inhibition of growth of P. falciparum compared to control (P. falciparum; 0.10 mM): ~50%

Cc1c(OCc2ccccc2)c(=O)ccn1CCCO [alcoholic precursor, 3-(benzyloxy) -1-(3-hydroxypropyl) -2-methylpyridin-4(1H)-one]
toxicity against PC12 in words (PC12 cell line; 1-360 μg/mL): didn’t display remarkable toxicity in defined concentrations

N.N.[Cl][Pt][Cl] [cisplatin, reference compound]
IC50 against PC12 (PC12 cell line): 8 µg/mL
